Screening results from PubChem.
Most compounds without a hit are left out; they make up all but 2% or so of the library.
CRFR2-BP ag: agonists of CRF-BP/CRF-R2 complex, primary screen, cell-based, HEK293, calcium dye fluorescence, uHTS; AID 588473, 2011; calcium dye fluorescence (FLIPR); percent of saturating CRF peptide response; 350,000 tested, 0.46% active; activation, % at 13.2 µM;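 active = activation of at least 50%, plus an integration ratio under a set limit after plate pattern correction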
GPR7 antagonist: GPR7 receptor antagonists, primary screen, cell-based, fluorescence, single concentration; inhibition, % at 4.4 µM; AID 1861, 2009; Neuropeptides B/W receptor type 1 (Homo sapiens), P48145; 290,000 tested, 1.1% active; GPR7-expressing cells, fluorescence antagonist assay; in the data active = inhibition above about 16%, passing the limit was not always enough;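 note: cells stimulated with the agonist NPW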
Target sequence (P48145 whole entry, looked up): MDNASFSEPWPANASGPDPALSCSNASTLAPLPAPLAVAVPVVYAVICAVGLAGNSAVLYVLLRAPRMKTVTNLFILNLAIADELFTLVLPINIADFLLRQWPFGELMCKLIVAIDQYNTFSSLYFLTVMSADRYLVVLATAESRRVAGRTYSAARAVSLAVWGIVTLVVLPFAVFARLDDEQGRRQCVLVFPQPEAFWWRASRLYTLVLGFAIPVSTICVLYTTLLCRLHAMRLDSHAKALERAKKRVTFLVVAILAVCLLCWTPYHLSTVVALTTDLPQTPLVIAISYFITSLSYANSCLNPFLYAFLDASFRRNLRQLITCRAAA
CRFR2-BP antag: antagonists of CRF-BP/CRF-R2 complex, primary screen, cell-based, HEK293, calcium dye fluorescence, uHTS; 350,000 tested, 0.59% active; inhibition, % at 11.8 µM; CRF-induced calcium fluorescence; AID 588475, 2011;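 active = inhibition of the ligand-induced calcium signal above about 50% at the single tested concentration, limit read from the data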
TRPN1 ag: zebrafish TRPN1 channel agonists, primary screen, cell-based, HEK293, calcium fluorescence; activation, % at 3 µM; 220,000 tested, 0.18% active; HEK293 zebrafish TRPN1-YFP, Fluo-8 calcium fluorescence; 100% = response to 87 µM carbachol; transient receptor potential cation channel N1 (TRPN1/NompC), Danio rerio; AID 1424, 2008;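 active = activation above its plate's cutoff, the mean activation of test wells on that plate plus 3 SD, cut at about 19% in these data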
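Material: zebrafish TRPN1-YFP in HEK293 cells; Doses: single test compound dose, 3 µM nominal, 0.3% DMSO; Timing: dye loading 1 h at 37 °C, then 30 min room temperature; Technique: intracellular calcium fluorescence with Fluo-8; Benchmarks: high carbachol 87 µM, low DMSO alone.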
TRPML3 agonist: human TRPML3 channel agonists, primary screen, cell-based, HEK293 TRPML3-YFP, Fluo-8 calcium fluorescence, 3 µM. Mucolipin-3 (Homo sapiens), Q8TDD5. 100% = the carbachol control signal. activation, % at 3 µM. 220,000 tested, 0.29% active;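 active = activation above its plate's cutoff, the mean activation of the plate's test wells plus 3 SD, cut at about 12% in these data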
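Material: TRPML3-YFP stable HEK293 cells | Dosing: One concentration, 3 µM nominal, 0.3% DMSO | Timing: 125 s total fluorescence read per well | Technique: Fluo-8 calcium dye fluorescence, ex 470-495, em 515-575 nm | Measure: Percent activation from peak-to-basal fluorescence ratio, scaled between DMSO and carbachol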
Of the large screens only hits and unclear results are named; the others gave an inactive call.

CC(=O)c1ccc(-c2ccc(C(=O)N(C)c3c(N)n(Cc4ccccc4)c(=O)[nH]c3=O)o2)cc1	none (no result: GPR7 antagonist, TRPN1 ag, TRPML3 agonist)
COc1ccc(Cl)cc1NC(=O)NC(C)C	none
Cc1cc2nc(C)n(CCCNC(=O)Nc3ccc(C#N)cc3)c2cc1C	none
Cc1ccc(/C=C/S(=O)(=O)NCC(=O)OCC(=O)NCc2ccccc2)cc1	none (no result: TRPN1 ag, TRPML3 agonist)
CCN(C[C@H]1N[C@@](Cc2ccccc2)(C(=O)OC)[C@H]2C(=O)N(Cc3ccccc3)C(=O)[C@@H]12)C(=O)C1CCCCC1	CRFR2-BP ag 110 (no result: GPR7 antagonist, TRPN1 ag, TRPML3 agonist)
CC(=O)c1ccc(N2CCN(CC(O)COC(c3ccccc3)c3ccccc3C)CC2)cc1 (configuration not stated)	none (no result: TRPN1 ag, TRPML3 agonist)
O=C(O)C1=CCCNC1	CRFR2-BP antag 57 (no result: GPR7 antagonist, TRPN1 ag, TRPML3 agonist)
CCCCCCc1cc2cc(C(=O)Nc3cccc(OC)c3)c(=O)oc2cc1O	CRFR2-BP ag 57
Cc1cc(C)c(S(=O)(=O)N2CCN(C(=O)CN3C(=O)NC4(CCCC4)C3=O)CC2)c(C)c1	none (no result: TRPN1 ag, TRPML3 agonist)
Cc1nn(-c2cccc(Cl)c2)c2nc(C(F)(F)F)[nH]c(=O)c12	CRFR2-BP antag 86
O=C(NCC(c1ccco1)N1CCCC1)c1cc2cc(Cl)ccc2o1 (configuration not stated)	CRFR2-BP ag 57.0 (no result: GPR7 antagonist, TRPN1 ag, TRPML3 agonist)
COc1cccc(CN2CC(C(=O)NCC3CCOCC3)CCC2=O)c1 (configuration not stated)	none (no result: TRPN1 ag, TRPML3 agonist)
COc1ccc(CNC(=O)c2cc3c(C)nc4ccccc4c3o2)c(OC)c1	CRFR2-BP antag 58
COc1cccc(CNC2CCCCCCC2)c1OC	none (no result: TRPN1 ag, TRPML3 agonist)
COc1ccc(NC(=O)CCCC2CCCCC2)cc1S(=O)(=O)N1CCCCC1	CRFR2-BP antag 64.4
CC1(C)C(=O)OC(c2cccn2-c2ccc([N+](=O)[O-])cc2)C(C)(C)C1=O (configuration not stated)	none
O=C(N/N=C/c1cc([N+](=O)[O-])cc(Br)c1O)C12CC3CCC(CC(C3)C1)C2	CRFR2-BP ag 117
CCn1c(Cl)c(C=O)s/c1=N\S(=O)(=O)c1ccccc1	GPR7 antagonist 44.6
CC1CCN(C(=O)COC(=O)c2ccc(N3CCCC3=O)cc2)CC1	none (no result: GPR7 antagonist, TRPN1 ag, TRPML3 agonist)
Cc1cccc(OCc2nc(C#N)c(N3CC(C)CC(C)C3)o2)c1 (configuration not stated)	GPR7 antagonist 20.9
CCOC(=O)[C@@H]1[C@H]2COc3cc(OC)ccc3[C@@H]2N2C(=O)N(c3ccc(F)cc3)C(=O)[C@]12C	none (no result: TRPN1 ag, TRPML3 agonist)
Cc1nc(Sc2ccccc2)c(C#N)cc1-c1ccccc1	CRFR2-BP antag 53
CCCCOC(=O)Oc1ccc2c(=O)c(Oc3cccc(C)c3)coc2c1	CRFR2-BP antag 56
c1ccc(COc2ccccc2CNC23CC4CC(CC(C4)C2)C3)cc1	GPR7 antagonist 36
O=C(Nc1cc(C(F)(F)F)ccc1Cl)c1cccnc1	CRFR2-BP ag 106 (no result: TRPN1 ag, TRPML3 agonist)
COc1ccc(CCn2c(C3CCCCC3)nc3c(c(=O)c4ccccc4n3C)c2=O)cc1OC	none
CC(=O)/C(=N/Nc1cccc(Cl)c1)Sc1nnc(C(O)c2ccccc2)n1-c1ccccc1 (configuration not stated)	GPR7 antagonist 27
CCOC(=O)C(Cc1ccccc1)NC(=O)CCc1nnc2ccc(N3CCOCC3)nn12 (configuration not stated)	none (no result: TRPN1 ag, TRPML3 agonist)
O=C(OCCOc1ccccc1F)c1cccc(S(=O)(=O)N2CCOCC2)c1	none (no result: GPR7 antagonist, TRPN1 ag, TRPML3 agonist)
COc1ccc(NC(=O)CN2CCCC2c2cccs2)cc1S(=O)(=O)N1CCCCC1 (configuration not stated)	CRFR2-BP antag 64.0 (no result: GPR7 antagonist, TRPN1 ag, TRPML3 agonist)
CCOc1ccc(C2/C(=C(\O)c3ccc4c(c3)OCCO4)C(=O)C(=O)N2CCCN2CCOCC2)cc1 (configuration not stated)	CRFR2-BP antag 55 (no result: TRPN1 ag, TRPML3 agonist)
CC(=O)c1ccc(OCC(=O)Nc2cccc(C(=O)Nc3c(C)n(C)n(-c4ccccc4)c3=O)c2)cc1	none (no result: GPR7 antagonist, TRPN1 ag, TRPML3 agonist)
Cc1cc(S(=O)(=O)NC2CCCCC2)ccc1OCC(=O)NCC1CCCO1 (configuration not stated)	CRFR2-BP antag 57
O=C(COc1ccc(F)cc1)N(Cc1cccs1)C1CCS(=O)(=O)C1 (configuration not stated)	CRFR2-BP ag 66 (no result: TRPN1 ag, TRPML3 agonist)
C=CCOn1c(C)c(C(C)=O)c2c3nonc3ccc21	none
CC(C)C(OC(=O)c1nsc(Cl)c1Cl)C(=O)NCc1ccccc1 (configuration not stated)	none (no result: TRPN1 ag, TRPML3 agonist)
COC(=O)C1=C(C)N(c2ccc(OC)cc2)C(C)=C(C(=O)OC)C1c1ccccc1	CRFR2-BP antag 52
CC1(C)C(=O)OC(c2cccn2-c2ccc([N+](=O)[O-])cc2)C2(CCCCC2)C1=O (configuration not stated)	CRFR2-BP ag 263.1
Cc1nc(S(=O)(=O)Cc2ccccc2Cl)nc2c1CCC2	none
NC(=O)COC(=O)c1ccc(-c2ccc(O)cc2)cc1	CRFR2-BP antag 80.4
CCOc1ccccc1/C=C(/NC(=O)c1ccccc1)C(=O)NC(C)c1ccccc1 (configuration not stated)	CRFR2-BP antag 113.4
O=C(COc1ccc(Cl)cc1Cl)Nc1ccccc1F	CRFR2-BP antag 125 (no result: GPR7 antagonist, TRPN1 ag, TRPML3 agonist)
CC(Oc1ccc(Cl)cc1)C(=O)NNC(=S)NC(=O)c1ccco1 (configuration not stated)	CRFR2-BP ag 135
Cc1cc2nc(C)n(CCCN)c2cc1C	CRFR2-BP antag 54.1
COC(=O)/C=C\C(C#N)(C#N)N=Cc1ccc(OC)cc1	none (no result: GPR7 antagonist, TRPN1 ag, TRPML3 agonist)
COc1cc(NC(=O)CSc2nccc(C)n2)c(C(=O)O)cc1OC	none
Cc1c(Cl)c([N+](=O)[O-])nn1CC(=O)NC1CCCCC1	CRFR2-BP antag 98.5
CCOC(=O)C1=C(COC(=O)c2ccc3ccccc3c2O)NC(=O)NC1C (configuration not stated)	CRFR2-BP ag 53 (no result: GPR7 antagonist, TRPN1 ag, TRPML3 agonist)
Cc1ccc(Cl)cc1N1CCN(C(=O)Cc2c(C(=O)O)[nH]c3ccccc23)CC1	CRFR2-BP antag 58.1
Cc1ccc(-c2nn(-c3ccc(F)cc3)cc2C(=O)N2CCN(C3CCS(=O)(=O)C3)CC2)cc1 (configuration not stated)	none (no result: GPR7 antagonist, TRPN1 ag, TRPML3 agonist)
CC(C)c1cc(C(F)(F)F)nc(NNc2nc(C(C)C)cc(C(F)(F)F)n2)n1	CRFR2-BP antag 54 (no result: GPR7 antagonist, TRPN1 ag, TRPML3 agonist)
CC1CCCCN1S(=O)(=O)c1ccccc1[N+](=O)[O-] (configuration not stated)	none
COc1cccc(C(=O)N(Cc2nc(-c3cccc(C)c3)no2)C(C)C)c1OC	none
CC(C)(C)NC(=O)/C(=C/c1ccccc1F)NC(=O)c1ccc([N+](=O)[O-])cc1	CRFR2-BP antag 52
COCCNCCCOc1ccc(Cl)cc1Br	none
CC1CCC(C(C)C)C(OC(=O)CSc2nccc(=O)[nH]2)C1 (configuration not stated)	none
CCOC(=O)c1nnc(-c2ccccc2)nc1N1CC(C)OC(C)C1 (configuration not stated)	CRFR2-BP antag 56
